Assay results: ChEMBL document CHEMBL1142767, “2-(2-Furanyl)-7-phenyl[1,2,4]triazolo[1,5-c]pyrimidin-5-amine analogs: highly potent, orally active, adenosine A2A antagonists. Part 1” (Bioorg Med Chem Lett, 2005)
Calls of active or inactive are those of the source.

Tests used:
Rattus norvegicus [1] = test: Anti-cataleptic activity in Rat at oral dose of 3 mg/kg retested at 1 and 4 hr after administration; Activity Not Traced; assay type: functional, organism-based; set-up: dose 3 mg/kg
Outline: (§1)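 Male CD rats, 200-240 g, housed 4 per cage on a 12-h light/dark cycle. Catalepsy was induced with haloperidol 1 mg/kg s.c. After 30 min, each rat was placed facing upward on a wire screen inclined at 60°, and time to move one limb was recorded (cut-off 120 s). Rats immobile >75 s received test compound orally and were retested at 1 and 4 h.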

[2] = target: Adenosine receptors; A1 & A2a (Rattus norvegicus) (UniProt P25099+P30543)
Adenosine receptor A2a = Adenosine receptor A2a (Rattus norvegicus, UniProt P30543); test: In vitro ability to displace [3H]SCH-58261 from A2A adenosine receptor in Rat
Rattus norvegicus [3] = test: Anti-cataleptic activity in Rat at oral dose of 3 mg/kg retested at 1 hr after administration; assay type: functional; outline: as §1
Rattus norvegicus [4] = test: Anti-cataleptic activity in Rat at oral dose of 3 mg/kg retested at 4 hr after administration; assay type: functional; outline: as §1

Chain of Adenosine receptor A2a (P30543 whole entry): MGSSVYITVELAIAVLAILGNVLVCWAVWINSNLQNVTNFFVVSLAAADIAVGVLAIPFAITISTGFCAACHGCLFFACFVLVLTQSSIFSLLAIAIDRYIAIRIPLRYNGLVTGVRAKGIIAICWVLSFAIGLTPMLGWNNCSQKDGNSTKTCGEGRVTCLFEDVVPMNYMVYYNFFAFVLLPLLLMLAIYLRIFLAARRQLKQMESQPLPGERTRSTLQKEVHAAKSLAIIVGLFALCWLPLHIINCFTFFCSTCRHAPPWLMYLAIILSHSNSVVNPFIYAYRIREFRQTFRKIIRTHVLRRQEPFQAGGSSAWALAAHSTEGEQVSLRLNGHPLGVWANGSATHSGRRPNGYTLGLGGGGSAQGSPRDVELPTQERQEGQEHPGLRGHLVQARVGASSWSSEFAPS
Chain of Adenosine receptors; A1 & A2a (Rattus norvegicus) (P25099 whole entry, looked up): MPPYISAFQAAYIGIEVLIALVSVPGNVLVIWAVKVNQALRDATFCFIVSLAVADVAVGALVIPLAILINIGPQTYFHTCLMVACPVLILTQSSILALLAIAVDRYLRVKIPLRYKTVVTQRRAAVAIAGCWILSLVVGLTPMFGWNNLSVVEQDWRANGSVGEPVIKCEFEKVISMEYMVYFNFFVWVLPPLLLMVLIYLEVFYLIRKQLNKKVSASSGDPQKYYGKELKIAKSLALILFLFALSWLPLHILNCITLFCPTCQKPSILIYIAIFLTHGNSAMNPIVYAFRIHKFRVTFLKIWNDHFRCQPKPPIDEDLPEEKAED
Chain of Adenosine receptors; A1 & A2a (Rattus norvegicus) (P30543 whole entry, looked up): as the sequence (P30543 whole entry) above

Row | Index [2] | Ki (Adenosine receptor A2a) [nM] | SMILES | Activity (Rattus norvegicus [1]) | Activity (Rattus norvegicus [3]) | Activity (Rattus norvegicus [4])
1 | 1 | 1700 | COc1cccc(OC)c1-c1cc2nc(-c3ccco3)nn2c(N)n1 | – | – | –
2 | 98 | 2.9 | COc1ccc(-c2cc3nc(-c4ccco4)nn3c(N)n2)c(OC)c1 | – | – | –
3 | 64 | 7.3 | COc1ccc(-c2cc3nc(-c4ccco4)nn3c(N)n2)cc1OC | – | – | –
4 | 17 | 4.5 | COc1ccc(-c2cc3nc(-c4ccco4)nn3c(N)n2)c(OC)c1OC | – | – | –
5 | 65 | 4.5 | COc1ccc(OC)c(-c2cc3nc(-c4ccco4)nn3c(N)n2)c1 | – | – | –
6 | 103 | 7.3 | COc1ccc(-c2cc3nc(-c4ccco4)nn3c(N)n2)cc1 | – | – | –
7 | 13 | 3.7 | Cc1cccc(-c2cc3nc(-c4ccco4)nn3c(N)n2)c1 | – | – | –
8 | 69 | 4.5 | COc1cc(-c2cc3nc(-c4ccco4)nn3c(N)n2)cc(OC)c1OC | – | – | –
9 | 20 | 5 | COc1cccc(-c2cc3nc(-c4ccco4)nn3c(N)n2)c1 | – | – | –
10 | 19 | 8.4 | Cc1ccc(-c2cc3nc(-c4ccco4)nn3c(N)n2)cc1 | – | – | –
11 | 31 | 4.7 | CC(C)c1ccc(-c2cc3nc(-c4ccco4)nn3c(N)n2)cc1 | – | – | –
12 | 15 | 4.4 | Nc1nc(-c2cccs2)cc2nc(-c3ccco3)nn12 | – | – | –
13 | 11 | 5 | Nc1cccc(-c2cc3nc(-c4ccco4)nn3c(N)n2)c1 | – | – | –
14 | 27 | 4.3 | COc1ccccc1-c1cc2nc(-c3ccco3)nn2c(N)n1 | – | – | –
15 | 12 | 22 | Cc1ccccc1-c1cc2nc(-c3ccco3)nn2c(N)n1 | – | – | –
16 | 27 | 21.7 | COc1cccc(-c2cc3nc(-c4ccco4)nn3c(N)n2)c1OC | – | – | –

Continued, compound first:

Row | SMILES | Index [2] | Ki (Adenosine receptor A2a) [nM] | Activity (Rattus norvegicus [1]) | Activity (Rattus norvegicus [3]) | Activity (Rattus norvegicus [4])
17 | COCCOc1ccc(N2CCN(Cc3cccc(-c4cc5nc(-c6ccco6)nn5c(N)n4)c3)CC2)c(C)c1 | 72 | 2.7 | inactive | – | –
18 | CN(CCc1ccccc1)Cc1cccc(-c2cc3nc(-c4ccco4)nn3c(N)n2)c1 | 135 | 3.6 | inactive | – | –
19 | COCCOc1c(F)cc(N2CCN(Cc3cccc(-c4cc5nc(-c6ccco6)nn5c(N)n4)c3)CC2)cc1F | 338 | 2.2 | – | 28 | 47
20 | COCCOc1ccc(N2CCN(Cc3cccc(-c4cc5nc(-c6ccco6)nn5c(N)n4)c3)CC2)cc1 | 601 | 2.8 | – | 40 | 65
21 | Nc1nc(-c2ccccn2)cc2nc(-c3ccco3)nn12 | 34 | 1.4 | – | – | –
22 | Nc1nc(-c2cccc(CN3CCN(c4ccccc4)CC3)c2)cc2nc(-c3ccco3)nn12 | 69 | 4.6 | inactive | – | –
23 | COCCOc1ccc(N2CCN(Cc3cccc(-c4cc5nc(-c6ccco6)nn5c(N)n4)c3)CC2)c(C#N)c1 | 85 | 3.6 | inactive | – | –
24 | Nc1nc(-c2cccc(CN3CCN(c4ccc(Cl)c(Cl)c4)CC3)c2)cc2nc(-c3ccco3)nn12 | 3 | 10.5 | inactive | – | –
25 | COCCOc1ccc(N2CCN(Cc3cccc(-c4cc5nc(-c6ccco6)nn5c(N)n4)c3)CC2)c(F)c1 | 642 | 2.7 | – | 20 | 0
26 | Nc1nc(-c2cccc(CN3CCC(c4ccc(F)cc4)CC3)c2)cc2nc(-c3ccco3)nn12 | 115 | 7.4 | – | 20 | 20
27 | COCCOc1ccc(N2CCN(Cc3cccc(-c4cc5nc(-c6ccco6)nn5c(N)n4)c3)CC2)c(Cl)c1 | 204 | 2.9 | – | 12 | 15
28 | Nc1nc(-c2cccc(-c3ccccc3)c2)cc2nc(-c3ccco3)nn12 | 82 | 5.5 | – | – | –
29 | N#Cc1cccc(-c2cc3nc(-c4ccco4)nn3c(N)n2)c1 | 14 | 5.4 | – | – | –
30 | Nc1nc(-c2ccccc2)cc2nc(-c3ccco3)nn12 | 3 | 7 | – | – | –
31 | Nc1nc(-c2cccc(CN3CCN(c4nccs4)CC3)c2)cc2nc(-c3ccco3)nn12 | 192 | 2.4 | – | 20 | 10
32 | Nc1nc(-c2ccncc2)cc2nc(-c3ccco3)nn12 | 66 | 1.9 | – | – | –
33 | COCCOc1cccc(N2CCN(Cc3cccc(-c4cc5nc(-c6ccco6)nn5c(N)n4)c3)CC2)c1 | 115 | 4 | – | 29 | 53
34 | Nc1nc(-c2cccc(CO)c2)cc2nc(-c3ccco3)nn12 | 135 | 2.8 | – | – | –
35 | COCCOc1cc(F)c(N2CCN(Cc3cccc(-c4cc5nc(-c6ccco6)nn5c(N)n4)c3)CC2)c(F)c1 | 71 | 6.4 | inactive | – | –
36 | Nc1nc(-c2cccnc2)cc2nc(-c3ccco3)nn12 | 65 | 6.6 | – | – | –
37 | COCCOc1ccc(N2CCN(Cc3cccc(-c4cc5nc(-c6ccco6)nn5c(N)n4)c3)CC2)cc1C#N | 314 | 1.1 | – | 14 | 9
38 | COCCOc1ccc(N2CCN(Cc3cccc(-c4cc5nc(-c6ccco6)nn5c(N)n4)c3)CC2)cc1OC | 134 | 3.3 | – | 33 | 39
39 | Nc1nc(-c2cccc(CN3CCC(c4ccccc4)CC3)c2)cc2nc(-c3ccco3)nn12 | 69 | 4.6 | inactive | – | –
40 | COCCOc1ccc(C2CCN(Cc3cccc(-c4cc5nc(-c6ccco6)nn5c(N)n4)c3)CC2)cc1 | 202 | 8.9 | – | 0 | 0
